# Compound activity as filed in PubChem.
# Hits are enriched below; roughly 2.2% of the tested compounds scored in any of these assays.
# NR2F2 inh: NR2F2 (human) inhibition, primary screen; P24468; HEK293T NGFI-A luciferase reporter, luminescence; AID 686940; inhibition, % at 8.6 µM; 0.7% of 370,000 active;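 active = inhibition above a per-plate cutoff, mean inhibition of test wells between control levels plus 3 SD, cut at about 38% in these data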;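 note: cells cotransfected with COUP-TFII expression vector driving the NGFI-A reporter; 0% = median of COUP-TF2 test wells and 100% = reporter-only cells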
# NR2E3 ag-1: activates human NR2E3 receptor; CHO-S Gal4-NCOR/VP16-NR2E3 two-hybrid, luciferase; inhibition of corepressor binding, % at 3.98 µM; 0.35% of 360,000 active;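 active = inhibition above the mean of all tested compounds plus 3 SD, cut at about 70% in these data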;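 note: 0% = DMSO with NR2E3 transfected cells and 100% = cells lacking NR2E3 construct; higher means lower luciferase signal from less NR2E3 corepressor binding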
# Target sequence (Q9Y5X4 whole entry, looked up, the tested form may be a part): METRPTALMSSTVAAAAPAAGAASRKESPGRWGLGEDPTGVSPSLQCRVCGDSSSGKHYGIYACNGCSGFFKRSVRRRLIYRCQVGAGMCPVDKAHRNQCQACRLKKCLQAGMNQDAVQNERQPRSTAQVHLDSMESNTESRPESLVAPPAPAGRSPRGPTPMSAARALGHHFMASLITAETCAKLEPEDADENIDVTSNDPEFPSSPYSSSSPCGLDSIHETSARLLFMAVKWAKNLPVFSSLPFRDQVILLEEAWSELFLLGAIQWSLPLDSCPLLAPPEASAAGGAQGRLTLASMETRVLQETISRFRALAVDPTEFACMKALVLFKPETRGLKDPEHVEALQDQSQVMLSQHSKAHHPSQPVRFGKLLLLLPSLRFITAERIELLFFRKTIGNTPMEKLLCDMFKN
# SMARCA2 act: increases SMARCA2 function in MMTV reporter cells. MG213 cells, MMTV-luciferase reporter, dexamethasone, overnight. 1% of 370,000 active. activation, % at 9.1 µM; in the data active = activation above about 7.8%;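 note: 0% = vehicle wells and 100% = reference activator wells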
# GalR3 antag: antagonists of human GalR3; O60755; HEK293 GalR3-CNG cAMP membrane potential fluorescence; galR3 body fused to GalR1 C-terminus; inhibition, % at 3 µM; 0.44% of 360,000 active; AID 651719;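 active = inhibition above the screen-wide average plus 3 SD, cut at about 13% in these data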;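 note: forskolin and galanin both at EC90 stimulate the cells; cAMP rise reported by CNG channel membrane potential dye signal; 0% = forskolin plus galanin with DMSO and 100% = forskolin alone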
# Target sequence (O60755 1-299 limits assumed): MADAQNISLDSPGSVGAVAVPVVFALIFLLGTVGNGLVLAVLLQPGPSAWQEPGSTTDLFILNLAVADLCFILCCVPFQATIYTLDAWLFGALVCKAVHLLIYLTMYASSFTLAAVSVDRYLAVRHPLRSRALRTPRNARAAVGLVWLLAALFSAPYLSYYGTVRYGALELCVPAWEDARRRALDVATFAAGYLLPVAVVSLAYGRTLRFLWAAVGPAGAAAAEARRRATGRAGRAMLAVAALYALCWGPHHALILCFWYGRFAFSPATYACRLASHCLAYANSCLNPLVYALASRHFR
# NR2E3 ag-2: agonists of human nuclear receptor NR2E3. GST-NR2E3/biotin-RetCOR TR-FRET, 1536-well. inhibition of corepressor binding, % at 4.78 µM. Q9Y5X4. AID 2300. 0.12% of 320,000 active;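 active = percent inhibition above the cutoff of mean plus 3 SD of all tested compounds, set per screening campaign, cut at about 20% in these data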;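 note: 0% = DMSO wells and 100% = biotin wells as full block of FRET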
#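 Assay system: NR2E3–RetCOR corepressor complex. Quantity: 1.35 nM GST-NR2E3. Buffer or medium: pH 7.5 Tris-based buffer. Reagent: biotinylated RetCOR corepressor at 7 nM final. Schedule: 5 h at 4 °C. Detection: TR-FRET, emission read at 617 and 671 nm. Replicates: one well per compound, singlicate testing.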
# NR2E3 ag confirm: NR2E3 agonism confirmed in two-hybrid assay; 51% of 2,300 active; AID 624378; inhibition, % at 3.98 µM; CHO-S mammalian two-hybrid NR2E3-NCOR, luciferase luminescence; shares compounds with NR2E3 ag-1;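 active = average inhibition above a cutoff equal to the mean inhibition of all tested compounds plus one SD, cut at about 70% in these data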;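 note: 0% = DMSO in NR2E3 cells and 100% = DMSO in cells lacking NR2E3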
# VP16 counter: reduces GAL4-VP16 reporter signal in NR2E3 counterscreen; shares compounds with NR2E3 ag-1; CHO-S GAL4-VP16 luciferase reporter, luminescence; inhibition, % at 3.98 µM; 29% of 2,300 active; AID 624379;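 active = mean inhibition above a cutoff equal to the average over all tested compounds plus one standard deviation, cut at about 70% in these data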;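 note: luciferase from a UAS reporter driven by GAL4-VP16 transactivation; 0% = DMSO with VP16-transfected cells and 100% = DMSO with cells lacking VP16; higher means less reporter light so more repression of VP16 activity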
# GalR3 antag conf: confirmation of human galanin receptor 3 antagonists; AID 652245; inhibition, % at 3 µM; HEK293 GalR3 CNG cAMP biosensor, membrane potential fluorescence; galR3 fused to GalR1 carboxy tail; challenged with forskolin and galanin at EC90; 59% of 1,600 active; shares compounds with GalR3 antag;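 active = inhibition above the primary screen's cutoff, the mean inhibition of all screened compounds plus 3 SD, cut at about 13% in these data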;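 note: 0% = forskolin plus galanin and 100% = forskolin alone with DMSO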
# CNG parental: parental cell agonism counter-screen for GalR3 antagonists | shares compounds with GalR3 antag | HEK293-CNG parental cells, cAMP membrane potential fluorescence; normalised: DMSO wells 0%, forskolin wells 100% | activation, % at 3 µM | 10% of 1,600 active; in the data active = activation above about 1.3%
# SMARCA2 conf: SMARCA2 activation, confirmation screen; MG213 cells, MMTV-luciferase with dexamethasone, luminescence, overnight; MG213 cells expressing E1A, Rb sequestered; DMSO wells 0%, reference activator 100%; shares compounds with SMARCA2 act; AID 652260; 30% of 3,500 active; activation, % at 9.1 µM;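 active = activation above its plate's cutoff, the mean activation of tested wells plus 3 SD, cut at about 7.9% in these data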
# VP16 Luc act: activates GAL4-VP16 luciferase, flagging SMARCA2 activator hits. shares compounds with SMARCA2 act. HEK293 GAL4-VP16 pG5luc reporter, luciferase luminescence; scaled: DMSO wells 0%, SAHA wells 100%. activation, % at 9.1 µM. 41% of 3,500 active. AID 686939;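 active = activation above the solvent-only control well mean plus 3 SD, averaged across control plates, cut at about 5.2% in these data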
# VP16 Luc counter: counter-screen for COUP-TFII antagonists: inhibitors of VP16; shares compounds with NR2F2 inh; 25% of 2,500 active; inhibition, % at 8.5 µM; HEK293 Gal4-VP16 luciferase reporter, luminescence; in the data active = inhibition above about 13%
# COUP-TFII conf: confirmation of human COUP-TFII (NR2F2) inhibitors | shares compounds with NR2F2 inh | AID 687008 | HEK293 NGFI-A luciferase reporter, luminescence | inhibition, % at 8.5 µM | 45% of 2,500 active;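 active = mean inhibition over three repeats above a set limit taken from the earlier primary screen, cut at about 38% in these data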;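 note: 100% = cells given the luciferase reporter alone without the COUP-TF2 vector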
# Active calls of the source: *; / = no result given.
SMILES,NR2F2 inh,NR2E3 ag-1,SMARCA2 act,GalR3 antag,NR2E3 ag-2,GalR3 antag conf,CNG parental,others
Cn1cc(P(=S)(c2ccccc2)c2ccccc2)c2ccccc21,-16.7,/,/,/,/,/,/,
O=c1[nH]c2cc(Cl)ccc2n1C1CCN(Cc2ccc(-c3nc4ccccc4nc3-c3ccccc3)cc2)CC1,33.9,/,-2.5,-5.8,/,/,/,
COc1ccc2nc3c(C)n(C)ccc-3c2c1,19.5,-33.7,0.4,0.4,/,/,/,
CC(=O)NCC1=C(c2ccc(S(C)(=O)=O)cc2)C[C@@H]2CC[C@H]1N2CCOc1ccccc1,8.6,/,-1.5,-6.4,/,/,/,
COc1cccc(C(c2nnnn2-c2ccc3c(c2)OCCO3)N2CCC(n3c(=O)[nH]c4ccccc43)CC2)c1OC (stereo unspecified),40.0*,53.1,-4.4,1.1,/,/,/,NR2E3 ag confirm=21.2;VP16 counter=24.5;VP16 Luc counter=-2.4;COUP-TFII conf=7.5
COc1ccc(CNCCc2c(C)[nH]c3ccc(OC(F)(F)F)cc23)c(OC)c1,51.5*,29.2,-5.7,24.2*,1.6,90.4*,0.1,VP16 Luc counter=1.7;COUP-TFII conf=44.8*
CN(C)c1ccc(-[n+]2c(-c3ccccc3)cc(-c3ccccc3)cc2-c2ccccc2)cc1,85.8*,51.2,-10.8,-4.3,/,/,/,NR2E3 ag confirm=96.3*;VP16 counter=64.9;VP16 Luc counter=27.3*;COUP-TFII conf=90.0*
COC1=CC(=O)[C@]2(C=C1OC)OC[C@@H]1Oc3c(ccc4c3C=CC(C)(C)O4)C(=O)[C@@H]12,73.0*,/,-2.9,41.4*,/,97.9*,-0.2,
N[C@@H](Cc1ccc(N(CCCl)CCCl)cc1)C(=O)O,-0.7,-0.5,2.5,/,-0.3,/,/,
CCc1cc2c(N3CCN(C)CC3)ncnc2s1,0.7,-13.3,-1.3,-5.2,2.2,/,/,
O=C(O)c1cc(S(=O)(=O)N2CC3CC(C2)c2cccc(=O)n2C3)ccc1F (stereo unspecified),9.2,/,1.9,-4.0,/,/,/,
CC1C2Cc3ccc(O)cc3C1(C)CCN2CC1CC1 (stereo unspecified),6.2,/,-3.4,-4.9,/,/,/,
CC1OC(OC2C=C3CCC4C(CCC5(C)C(c6ccc(=O)oc6)CCC45O)C3(C)CC2)C(O)C(OC2OC(CO)C(O)C(O)C2O)C1O (stereo unspecified),78.1*,8.7,-10.5,13.9*,/,38.9*,4.1*,VP16 Luc counter=53.7*;COUP-TFII conf=79.5*
C=CCN1C[C@H](C)N(C(c2ccc(C(=O)N(CC)CC)cc2)c2cccc(OC)c2)CC1C (stereo partly specified),-6.0,/,6.2,-2.0,/,/,/,
CCn1c(C)c(C(=O)O)c2cc(OC)ccc21,0.6,-6.0,1.0,13.2*,4.0,5.4,0.2,
CCOC(=O)[C@]12Cc3cc(Cl)ccc3[C@H]1N(Cc1ccccc1)C(=O)c1cc(OC)ccc12,11.4,-22.7,-8.0,-7.5,/,/,/,
CCC(=NCCC(c1ccccc1)c1ccccc1)c1c(O)[nH]c(=O)[nH]c1=O,-0.8,-2.8,-0.7,26.2*,0.7,37.7*,0.1,
CC(C)C[C@@H]1COc2cccc(N3CCN(C)CC3)c2S(=O)(=O)N1,-13.7,-3.6,-3.5,-4.5,/,/,/,
CC12CCC3C(CCC4(O)CC(O)CCC34C=O)C1(O)CCC2C1=CC(=O)OC1 (stereo unspecified),70.8*,-3.6,-7.5,17.8*,/,46.7*,4.2*,VP16 Luc counter=24.1*;COUP-TFII conf=64.0*
C[C@H]1CCC/C=C/[C@@H]2C[C@H](O)C[C@H]2[C@@H](O)/C=C/C(=O)O1,52.8*,85.8*,-6.8,-7.2,/,/,/,NR2E3 ag confirm=98.4*;VP16 counter=64.3;VP16 Luc counter=18.0*;COUP-TFII conf=30.7
N#CC1(c2ccccc2)CCN(C2CC(=O)N(c3ccc(F)cc3)C2=O)CC1 (stereo unspecified),4.8,8.7,-1.8,-5.5,0.2,/,/,
c1ccc(CCN2CCC3CCNC3C2)cc1 (stereo unspecified),-25.5,/,1.4,-6.6,/,/,/,
CCc1ccc(CN2CCN(Cc3ccc(SC)cc3)CC2)cc1,27.6,9.5,-5.0,50.0*,0.2,59.7*,1.4*,
CC(C)(C)c1cc(O)ccc1O,-27.4,/,-3.6,1.0,/,/,/,
CCCCCN1C(=O)c2cc(OC)ccc2[C@@]2(C(=O)OCC)Cc3cc(Cl)ccc3[C@@H]12,36.3,-25.0,-7.4,35.6*,/,52.0*,2.6*,
SMILES,NR2F2 inh,NR2E3 ag-1,SMARCA2 act,GalR3 antag,NR2E3 ag-2,GalR3 antag conf,CNG parental,others
CC(C)(C)NCC(O)c1cc(Cl)c(N)c(Cl)c1 (stereo unspecified),-30.5,-26.1,0.8,23.8*,-0.8,30.6*,5.3*,
N#Cc1ccc2nc(-c3ccc(CN4CCC(n5nnc6ccccc65)CC4)cc3)c(-c3ccccc3)nc2c1,31.6,/,-5.7,-5.7,/,/,/,
CC(=O)Nc1ccc(S(=O)(=O)N2Cc3cnnn3-c3ccccc3C2C#N)cc1 (stereo unspecified),-8.7,-4.5,9.7*,3.1,/,/,/,SMARCA2 conf=-1.1;VP16 Luc act=1.2
C=CCn1c(O)c(C(CC)=Nc2cccc(C(=O)O)c2)c(=O)[nH]c1=O,-10.2,-21.9,-1.1,15.3*,-2.0,4.7,0.1,
COc1ccc2[nH]c(C)c(CCNCc3cc(OC)c(OC)c(OC)c3)c2c1,12.6,-16.0,-1.7,-5.1,2.7,/,/,
CCCCNS(=O)(=O)c1ccc(OCC(=O)N2CCN(Cc3ccc4c(c3)OCO4)CC2)cc1,34.9,20.3,-1.9,14.0*,0.5,17.0*,-0.1,
O=C1c2ccccc2-c2cccc3cccc1c23,-1.5,-82.8,8.6*,/,/,/,/,SMARCA2 conf=9.5*;VP16 Luc act=2.2
COc1ccc2c(C)c(CC(=O)N3C[C@H]4C[C@@H](C3)c3cccc(=O)n3C4)c(=O)oc2c1C,8.3,-14.7,1.6,19.9*,2.9,3.9,0.1,
